The results in this text go back to ChEMBL document CHEMBL1148383, “Semisynthetic macrolide antibacterials derived from tylosin. Synthesis and structure-activity relationships of novel desmycosin analogues” (J Med Chem, 2004).

In brackets after ≈: the same amount, converted by molar mass.

What all share (type): functional
The test system of one assay is Haemophilus influenzae. Put plainly: Antibacterial activity against Haemophilus influenzae ATCC 49247. Summed up:
(§1)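 MICs were determined by broth microdilution following NCCLS guidelines. The test panel includes erythromycin-susceptible strains and erythromycin-resistant strains with constitutive or inducible MLSB phenotypes or with efflux resistance.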

Assay [1] has as its system Staphylococcus aureus. Put plainly: Antibacterial activity against Staphylococcus aureus PSCB-0538. An outline of the steps:
as §1

In assay [2] the test system is Streptococcus pyogenes. Put plainly: Antibacterial activity against Streptococcus pyogenes PSCB-0545. Summed up:
as §1

Assay [3] concerns Staphylococcus aureus. Put plainly: Antibacterial activity against Staphylococcus aureus PSCB-0330. Summed up:
as §1

A further assay has as its system Enterococcus faecalis. In words: Antibacterial activity against Enterococcus faecalis ATCC 29212. An outline of the steps:
as §1

Assay [4] has as its system Staphylococcus aureus. In words: Antibacterial activity against Staphylococcus aureus ATCC 13709. An outline of the steps: as §1
Assay [5] concerns Streptococcus pyogenes. In words: Antibacterial activity against Streptococcus pyogenes PSCB-0543. Summed up: as §1
For a further assay, the system named is Escherichia coli. In words: Antibacterial activity against Escherichia coli ATCC […]. An outline of the steps: as §1
In the next assay the test system is Streptococcus pneumoniae. In words: Antibacterial activity against Streptococcus pneumoniae PSCB-0541. An outline of the steps:
as §1

Assay [6] relates to Staphylococcus aureus. In words: Antibacterial activity against Staphylococcus aureus PSCB-0331. An outline of the steps:
as §1

As to `CC[C@H]1OC(=O)C[C@@H](O)[C@H](C)[C@@H](O[C@@H]2O[C@H](C)[C@@H](O)[C@@H](N(C)C)[C@H]2O)[C@@H](CC=O)C[C@@H](C)C(=O)/C=C/C(C)=C/[C@@H]1CO[C@@H]1O[C@H](C)[C@@H](O)[C@@H](OC)[C@H]1OC`, the MIC was 4 µg/mL (≈ 5.18 µM) against Haemophilus influenzae; 1 µg/mL (≈ 1.3 µM) in the assay on Staphylococcus aureus [1]; 0.5 µg/mL (≈ 0.648 µM) against Streptococcus pyogenes [2]; over 128 µg/mL against Staphylococcus aureus [3]; 1 µg/mL (≈ 1.3 µM) in the assay on Enterococcus faecalis; 1 µg/mL (≈ 1.3 µM) with Staphylococcus aureus [4]. Besides, the MIC was found to be 1 µg/mL (≈ 1.3 µM) in the assay on Streptococcus pyogenes [5], 128 µg/mL (≈ 166 µM) in the assay on Escherichia coli, 1 µg/mL (≈ 1.3 µM) against Streptococcus pneumoniae and 1 µg/mL (≈ 1.3 µM) against Staphylococcus aureus [6].
In the case of `CC[C@H]1OC(=O)C[C@@H](O)[C@H](C)[C@@H](OC2OC(C)C(O)C(N(C)C)C2O)[C@@H](CC=O)C[C@@H](C)C(=O)CCC(C)C[C@@H]1COC1OC(C)C(O)C(OC)C1OC` (stereo not given in full), the MIC with Haemophilus influenzae was determined as 64 µg/mL (≈ 82.5 µM); with Staphylococcus aureus [1], 2 µg/mL (≈ 2.58 µM); against Streptococcus pyogenes [2], 1 µg/mL (≈ 1.29 µM); against Staphylococcus aureus [3], 128 µg/mL (≈ 165 µM); against Enterococcus faecalis, 32 µg/mL (≈ 41.2 µM); in the assay with Staphylococcus aureus [4], 1 µg/mL (≈ 1.29 µM). Besides, the MIC in the assay with Streptococcus pyogenes [5] was found to be 1 µg/mL (≈ 1.29 µM); with Escherichia coli, 128 µg/mL (≈ 165 µM); in the assay on Streptococcus pneumoniae, 2 µg/mL (≈ 2.58 µM); against Staphylococcus aureus [6], 2 µg/mL (≈ 2.58 µM).
As for `CC[C@H]1OC(=O)CC(=O)[C@H](C)[C@@H](O[C@@H]2O[C@@H](C)[C@@H](O)[C@@H](N(C)C)[C@H]2O)[C@H]2C[C@H](O)[C@@](C)(C2)C(=O)/C=C/C(C)=C/[C@@H]1CO[C@@H]1O[C@@H](C)[C@@H](O)[C@@H](OC)[C@@H]1OC`, the MIC in the assay on Haemophilus influenzae was 128 µg/mL (≈ 166 µM); with Staphylococcus aureus [1], 8 µg/mL (≈ 10.4 µM); against Streptococcus pyogenes [2] it was 16 µg/mL (≈ 20.8 µM); against Staphylococcus aureus [3], over 128 µg/mL; with Enterococcus faecalis, 8 µg/mL (≈ 10.4 µM); against Staphylococcus aureus [4] it was 8 µg/mL (≈ 10.4 µM). Also, the MIC is 64 µg/mL (≈ 83.1 µM) with Streptococcus pyogenes [5], over 128 µg/mL in the assay with Escherichia coli, 4 µg/mL (≈ 5.2 µM) in the assay with Streptococcus pneumoniae and 32 µg/mL (≈ 41.6 µM) in the assay with Staphylococcus aureus [6].
For the compound `CC[C@H]1OC(=O)/C=C\[C@H](C)[C@@H](OC2OC(C)C(O)C(N(C)C)C2O)[C@@H](CC=O)C[C@@H](C)C(=O)/C=C/C(C)=C/[C@@H]1COC1OC(C)C(O)C(OC)C1OC` (stereo not given in full), the MIC in the assay with Haemophilus influenzae is 4 µg/mL (≈ 5.31 µM); in the assay on Staphylococcus aureus [1], 4 µg/mL (≈ 5.31 µM); against Streptococcus pyogenes [2], 1 µg/mL (≈ 1.33 µM); against Staphylococcus aureus [3], over 128 µg/mL; in the assay on Enterococcus faecalis it was 8 µg/mL (≈ 10.6 µM); in the assay with Staphylococcus aureus [4] it was 0.5 µg/mL (≈ 0.663 µM). In addition, the MIC against Streptococcus pyogenes [5] was 2 µg/mL (≈ 2.65 µM); against Escherichia coli, over 128 µg/mL; in the assay with Streptococcus pneumoniae, 2 µg/mL (≈ 2.65 µM); against Staphylococcus aureus [6] it was 1 µg/mL (≈ 1.33 µM).
As to `CC[C@H]1O/C(O)=C/C(=O)[C@H](C)[C@@H](OC2OC(C)C(O)C(N(C)C)C2O)[C@@H](C/C=C/C(=O)OC)C[C@@H](C)C(=O)/C=C/C(C)=C/[C@@H]1COC1OC(C)C(O)C(OC)C1OC` (stereo not given in full), the MIC against Haemophilus influenzae was 128 µg/mL (≈ 155 µM); in the assay on Staphylococcus aureus [1], 2 µg/mL (≈ 2.42 µM); against Streptococcus pyogenes [2], 4 µg/mL (≈ 4.84 µM); in the assay on Staphylococcus aureus [3], over 128 µg/mL; with Enterococcus faecalis, 4 µg/mL (≈ 4.84 µM); in the assay on Staphylococcus aureus [4] it was 2 µg/mL (≈ 2.42 µM). Further, the MIC is 4 µg/mL (≈ 4.84 µM) against Streptococcus pyogenes [5], over 128 µg/mL in the assay with Escherichia coli, 32 µg/mL (≈ 38.7 µM) against Streptococcus pneumoniae and 2 µg/mL (≈ 2.42 µM) against Staphylococcus aureus [6].
`CC[C@H]1OC(=O)C[C@@H](O)[C@H](C)[C@@H](OC2OC(C)C(OC3CC(C)(O)C(O)C(C)O3)C(N(C)C)C2O)[C@@H](CC=O)C[C@@H](C)C(=O)CCC(C)C[C@@H]1COC1OC(C)C(O)C(OC)C1OC` (stereo not given in full): the MIC came to 64 µg/mL (≈ 69.6 µM) with Haemophilus influenzae; 4 µg/mL (≈ 4.35 µM) in the assay with Staphylococcus aureus [1]; 1 µg/mL (≈ 1.09 µM) against Streptococcus pyogenes [2]; 64 µg/mL (≈ 69.6 µM) against Staphylococcus aureus [3]; 16 µg/mL (≈ 17.4 µM) with Enterococcus faecalis; 2 µg/mL (≈ 2.17 µM) in the assay with Staphylococcus aureus [4]. The MIC against Streptococcus pyogenes [5] worked out at 64 µg/mL (≈ 69.6 µM); in the assay on Escherichia coli, 64 µg/mL (≈ 69.6 µM); with Streptococcus pneumoniae, 8 µg/mL (≈ 8.69 µM); in the assay on Staphylococcus aureus [6] it was 2 µg/mL (≈ 2.17 µM).
Regarding `CC[C@H]1O/C(O)=C/C(=O)[C@H](C)[C@@H](OC2OC(C)C(O)C(N(C)C)C2O)[C@@H](CC=O)C[C@@H](C)C(=O)/C=C/C(C)=C/[C@@H]1COC1OC(C)C(O)C(OC)C1OC` (stereo not given in full), the MIC was over 128 µg/mL with Haemophilus influenzae; 16 µg/mL (≈ 20.8 µM) against Staphylococcus aureus [1]; 4 µg/mL (≈ 5.2 µM) in the assay on Streptococcus pyogenes [2]; over 128 µg/mL in the assay with Staphylococcus aureus [3]; 8 µg/mL (≈ 10.4 µM) against Enterococcus faecalis; 8 µg/mL (≈ 10.4 µM) with Staphylococcus aureus [4]. Besides, the MIC is 32 µg/mL (≈ 41.6 µM) in the assay on Streptococcus pyogenes [5], over 128 µg/mL against Escherichia coli, 8 µg/mL (≈ 10.4 µM) with Streptococcus pneumoniae and 32 µg/mL (≈ 41.6 µM) in the assay on Staphylococcus aureus [6].
